Assay outcomes from PubChem.
VIM-2 inh: VIM-2 metallo-beta-lactamase inhibitors, primary screen, biochemical, epi-absorbance readout, Pseudomonas aeruginosa enzyme. purified VIM-2, nitrocefin hydrolysis, epi-absorbance fluorescence. AID 1527, 2009. inhibition, % at 5.6 µM. actives 0.89% (n = 290,000);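 active = inhibition above the mean of all tested compounds plus 3 SD, cutoff set per screening run, cut at about 7.5% in these data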;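 note: red hydrolysis product quenches plate fluorescence so inhibitors raise well fluorescence; 0% = enzyme with DMSO and 100% = DMSO without enzyme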
SUMO HTRF inh: inhibitors of in vitro SUMOylation cascade, primary screen, biochemical, HTRF, uHTS. SUMO-conjugating enzyme UBC9 (Homo sapiens), P63279. HTRF SUMOylation assay, SAE1/SAE2 + UBC9. inhibition, % at 35 µM. actives 0.36% (n = 290,000). AID 2006, 2009; in the data active = inhibition above about 50%, passing the limit was not always enough
IMP-1 inhibitor: IMP-1 metallo-beta-lactamase inhibitors, primary screen, biochemical, epi-absorbance readout, Pseudomonas aeruginosa enzyme; inhibition, % at 5.6 µM; purified IMP-1, nitrocefin hydrolysis, epi-absorbance fluorescence; metallo-beta-lactamase IMP-1 (Pseudomonas aeruginosa); actives 0.45% (n = 290,000);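 active = inhibition above the mean plus 3 SD of all compounds in the same screening run, cut at about 4.5% in these data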;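 note: 0% = IMP-1 with DMSO and 100% = DMSO wells lacking enzyme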
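Assay system: purified recombinant IMP-1 beta-lactamase. Input: IMP-1 0.2 nM before substrate addition. Buffer or medium: Zinc- and detergent-supplemented HEPES buffer, pH 7.1. Schedule: 25 °C, 15 min preincubation, 25 min reaction. Signal: Epi-absorbance fluorescence, 480 nm excitation, 530 nm emission. Evaluation: percent inhibition from optical density relative to buffer-blank wells.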
T cell HTS: modulators of CD8 T cell-vesicle binding, primary screen, mouse 2C CD8+ T cells, flow cytometry. 2C CD8+ T cell-vesicle binding; stronger effect = lower value. response (vesicle binding), % at 7 µM. actives 0.068% (n = 330,000);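 active = response, share of CD8 T cells binding vesicles, and their 90th percentile fluorescence all below set limits, cut at about 80% in these data, passing the limit was not always enough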;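 note: values below 100% mean blocked vesicle binding to the CD8+ T cells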
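Read-out – percent CD8+ FL2 mean versus row control · System – murine 2C transgenic CD8+ T lymphocytes · Times – 1.5 h cell–vesicle binding at 37 °C, then 20 min icy labelling · Control set – naked vesicles low, QL9 vesicles with vehicle high · Detection – cytometric PE anti-B7-1 and Alexa647 anti-CD8 signals after 1% paraformaldehyde fixation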
CTSL1 counter: Fasciola hepatica cathepsin L1 inhibitors, primary screen, counter-screen for PFM18AAP inhibitor project, biochemical, QFRET, fluorogenic peptide substrate; recombinant F. hepatica cathepsin L1, Z-Leu-Arg-MCA fluorescence; AID 1906, 2009; inhibition, % at 5.96 µM; actives 0.49% (n = 300,000);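 active = inhibition above the mean of all tested compounds plus 3 SD, set per screening campaign, cut at about 17% in these data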;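 note: 0% = plate median of test compound wells and 100% = 1 µM Z-Phe-Ala-diazomethylketone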
pCIP destab: p/CIP-EGFP fusion destabilizers, primary screen, fluorescence, F442A cells | decrease of EGFP signal, % at 10 µM | 16 h | Q05BA5 | actives 0.01% (n = 290,000);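 active = EGFP signal decrease of at least 30% at 10 µM or well 3 SD below plate mean, unless failing retest; inactive = the rest, including hits failing retest or dose response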
* marks the source's active call; other numbers are inactive results; i = inactive; x = not tested or not shown. Most compounds without a hit are left out; they make up all but 1.9% or so of the library.

SMILES	VIM-2 inh	SUMO HTRF inh	IMP-1 inhibitor	T cell HTS	CTSL1 counter	pCIP destab
C/C(=N\NC(=O)c1ccccc1O)C1CC1	-4	7	-3	316	5	-1
Cc1nnc2c(NC(C)C)nc3ccccc3n12	9.0*	10	-3	299	0	-11
COc1ccc(-c2nnc3ccc(SC)nn23)cc1	8.2*	34	-4	458	-4	0
Cc1ccc(C(=O)NC2CCCc3ccccc32)o1 (stereo not given)	-1	22	0	310	76*	4
CCOC(=O)C1CCN(C2=NC(=O)/C(=C/c3ccc(OC)c(OC)c3)S2)CC1	-2	-19	-3	173	4	4
COc1cc(/C=N/NC(=O)c2cncc(Br)c2)ccc1OC(=O)c1ccc2c(c1)OCO2	0	8	46*	x	x	-18
CC(C)N(C(=O)CSc1nnc(NC(=O)c2cccs2)s1)C(C)C	10.0*	15	-3	119	1	-2
O=C(N/N=C\c1ccc(Cl)cc1)C1=NOC2COC3(CCN(c4ccc([N+](=O)[O-])cc4)CC3)OCC12 (stereo not given)	-3	18	-3	226	5	-24
C=CCNC(=S)Nc1sc2c(c1C(N)=O)CCCC2	-3	-3	-3	47*	8	-4
Cc1ccc(NC(=O)CN2C(=O)S/C(=C\c3cccn3-c3cccc(C(=O)O)c3)C2=O)cc1C	-4	64*	0	239	-2	-5
Cc1ccc(NC(=O)CN2C(=O)S/C(=C\c3cccn3-c3cccc(C(=O)O)c3)C2=O)c(C)c1	-3	83*	-2	260	-3	-5
CCCc1cc(=O)oc2cc(OCC(=O)NCC3CCC(C(=O)O)CC3)ccc12 (stereo not given)	-1	-9	-4	337	0	1
CCC(CO)NCC#Cc1ccccc1 (stereo not given)	-3	3	-3	285	2	-3
Oc1ccc(/C=N/n2c(-c3ccccc3)n[nH]c2=S)cc1	9.2*	5	0	257	0	4
CCOC(=O)C1CCN(C2=NC(=O)/C(=C/c3ccc(Cl)cc3)S2)CC1	1	-3	4.9*	173	7	4
Cc1ccc2nc(-c3cccc(NC(=O)c4ccc5c(c4)OCCO5)c3)oc2c1	0	18	-1	262	3	-14
Cc1ccc(/C=C2\SC(N3CCCC3)=NC2=O)cc1	1	6	-2	616	0	1
COc1ccc(-c2cc(-c3ccccc3O)[nH]n2)cc1OC	-5	-6	-2	598	-3	0
Nc1ccc(-c2c3ccccc3nc3ccccc23)cc1	9.6*	6	-1	183	x	2
Cc1cccc(NC(=O)CN2C(=O)S/C(=C\c3cccn3-c3cccc(C(=O)O)c3)C2=O)c1	-3	20	-2	150	0	1
CCN1CCc2c(C#N)c(N3CCOCC3)nc(N3CCOCC3)c2C1	-3	18	0	373	3	8
CCc1nc(NCc2cccnc2)c2oc3ccccc3c2n1	11*	27	-3	386	-1	-22
COc1ccc(NC(=O)CCC(=O)Nc2nnc(C3CCCCC3)s2)c(OC)c1	-1	6	-2	666	2	6
Cc1cc(C)c2oc(=O)cc(CN3CCN(Cc4ccccc4)CC3)c2c1	1	-4	-1	406	1	-4
COc1ccc(C(=O)CCc2ccccc2)cc1	-5	-2	0	160	-4	-5
SMILES	VIM-2 inh	SUMO HTRF inh	IMP-1 inhibitor	T cell HTS	CTSL1 counter	pCIP destab
NS(=O)(=O)c1ccc(CCNC(=O)C(=O)NCC2OCCN2S(=O)(=O)c2ccc(Cl)cc2)cc1 (stereo not given)	-2	-10	-1	389	1	-3
N#CC1(NC(=O)CN2C(=O)NC(Cc3c[nH]c4ccccc34)C2=O)CCCCC1 (stereo not given)	x	x	x	531.6	x	x
O=C(COC(=O)c1cccc(Br)c1)NCc1ccco1	x	x	x	446	x	x
Cc1ccc(C23CC4CC(CC(NC(=O)NN)(C4)C2)C3)cc1	-3	-13	-3	i	28*	-7
CCN(CC)c1ccc(C=C2C(=O)OC(c3ccccc3)OC2=O)cc1 (stereo not given)	-2	11	-3	156	-3	-11
O=C1CCC(C(=O)N2CCN(c3cnccn3)CC2)CN1CCc1ccc(Cl)cc1 (stereo not given)	2	17	1	x	x	-4
Cc1cc(C)c(NC(=O)c2ccccc2CCc2ccccc2)c(C)c1	-2	-3	-1	615	17*	-5
O=C(COc1ccccc1)N=C1SC2CS(=O)(=O)CC2N1c1ccc(F)cc1F (stereo not given)	-1	12	-2	583	1	-1
CCOC(=O)c1sc(=NC(=O)c2ccc(F)cc2)n(C)c1C	1	2	-3	841	-1	-5
COc1ccc(C(=O)NNC(=O)CSc2nnc(-c3cccnc3)o2)cc1	-2	8	-2	344	-5	-4
NC(=O)c1c(NC(=O)C2CC=CCC2C(=O)O)sc2c1CCCCC2 (stereo not given)	-1	22	5.7*	156	-4	-9
Cc1cccc(N(C(=O)c2snc(C(N)=O)c2N)C(C(=O)NCC2CCCO2)c2ccc(N(C)C)cc2)c1C (stereo not given)	-4	8	-2	0.0*	3	-17
CCn1c(COc2ccccc2C)nnc1SCC(=O)CC(=O)Nc1ccccc1	-3	10	-6	348	25*	0
O=C(Cc1cc(=O)oc2cc(O)ccc12)NCC1CCC(C(=O)O)CC1 (stereo not given)	-5	55*	-5	416	4	-3
CCOc1ccccc1OCCC(=O)OCC(=O)c1ccc[nH]1	-1	-11	-2	242	-19	3
O=C(NCc1ccc(Cl)cc1)C1CCN(S(=O)(=O)c2ccc(N3CCCC3=O)cc2)CC1	-2	-2	-3	160	1	-17
C/C=C/C(=O)N1CC2(CC(c3cccc(NC(=O)/C(C)=C/C)c3)=NO2)C[C@H]1C(N)=O (stereo not given in full)	x	-15	x	692	18*	-20
NC(=O)CC(NC(=O)Cc1cccc2ccccc12)c1ccc(NCCc2ccccc2F)c([N+](=O)[O-])c1 (stereo not given)	x	50*	x	260	-1	0
O=C(OCc1nnc(-c2ccc(Cl)cc2)o1)c1ccc(=O)n(Cc2ccccc2)n1	-6	-6	4.8*	221	11	-9
COC(=O)C1=C(C)N(c2ccc(OC)cc2)C(C)=C(C(=O)OC)C1c1ccc(OC)cc1	-2	7	38*	416	6	-4
NC(=O)CC(NC(=O)Cc1cccc2ccccc12)c1ccc(NCCc2ccc(F)cc2)c([N+](=O)[O-])c1 (stereo not given)	x	49	x	379	-1	0
CCc1ccc(-c2cc3c(=O)n(CC(=O)NCCCN4CCN(CC)CC4)nc(C)n3n2)cc1	2	1	-4	260	-2	2
O=C(NCc1ccccc1)C1CCN(S(=O)(=O)c2ccc(N3CCCC3=O)cc2)CC1	-3	-5	-3	696	17*	-16
